Experimental data: ChEMBL document CHEMBL1140411, “Deoxyuridine triphosphate nucleotidohydrolase as a potential antiparasitic drug target” (J Med Chem, 2005)

What was measured:
dUTP pyrophosphatase [1] = target: T1, dUTP pyrophosphatase (Plasmodium falciparum 3D7, UniProt Q8II92); assay: Inhibitory constant against Plasmodium falciparum deoxyuridine 5'-triphosphate nucleotidohydrolase expressed in Escherichia coli BL21 (DE3) cells
T1 sequence (Q8II92 whole entry): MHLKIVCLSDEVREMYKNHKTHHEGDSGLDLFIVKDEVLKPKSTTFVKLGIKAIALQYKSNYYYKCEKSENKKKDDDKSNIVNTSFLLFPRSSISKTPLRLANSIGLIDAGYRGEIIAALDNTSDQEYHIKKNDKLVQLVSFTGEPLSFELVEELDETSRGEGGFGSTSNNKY
Procedure, shortened: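 Recombinant PfdUTPase expressed in E. coli BL21(DE3) and purified by phosphocellulose and gel filtration to ~96% purity. Continuous stopped-flow assay following proton release with cresol red/bicine (50:2000 µM, 573 nm). Mix: 30 nM enzyme, 50 µM dUTP, 5 mM MgCl2, 2.5 mM DTT, 1.25 mg/mL BSA, 100 mM KCl. KMapp from integrated Michaelis-Menten fits, plotted against [I] to give Ki.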

Leishmania donovani = assay: In vitro growth inhibitory activity against Leishmania donovani amastigotes at 37 degrees C under a 5% CO2 atmosphere for 96 hours; type: functional, organism-based
Procedure, shortened: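 Mouse peritoneal macrophages in RPMI 1640 with 10% heat-inactivated FBS, infected after 24 h with L. donovani amastigotes at 3:1 (amastigote:macrophage). Free amastigotes washed out at 4 h. Next day, drug-containing medium added for 96 h at 37 °C, 5% CO2. Slides methanol-fixed and Giemsa-stained. Percentage of infected macrophages scored microscopically versus control; IC50 by linear regression. Twice independently, in duplicate.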

Plasmodium falciparum = assay: In vitro inhibitory activity against Plasmodium falciparum as [3H]hypoxanthine (50 uL) incorporation at 37C; type: functional, organism-based
[2] = system: Trypanosoma brucei rhodesiense; assay: Inhibitory constant against Trypanosoma brucei rhodesiense upon incubation with the compound at 37 degrees C under a 5% CO2 atmosphere for 72 hours; type: functional, organism-based
dUTP pyrophosphatase [3] = target: T2, dUTP pyrophosphatase (Leishmania major, UniProt O15826); assay: Inhibitory constant against Leishmania major deoxyuridine 5'-triphosphate nucleotidohydrolase
T2 sequence (O15826 whole entry): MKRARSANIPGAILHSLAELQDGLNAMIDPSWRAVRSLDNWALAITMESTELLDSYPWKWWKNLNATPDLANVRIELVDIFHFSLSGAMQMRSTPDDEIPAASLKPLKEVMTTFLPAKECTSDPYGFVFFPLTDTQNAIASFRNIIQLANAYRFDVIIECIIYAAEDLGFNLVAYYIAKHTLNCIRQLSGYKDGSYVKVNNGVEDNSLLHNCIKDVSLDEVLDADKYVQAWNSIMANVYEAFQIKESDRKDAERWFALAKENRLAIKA

[4] = target: T3, dUTP pyrophosphatase (Plasmodium falciparum 3D7) (UniProt Q8II92); assay: Selectivity index for Plasmodium falciparum deoxyuridine 5'-triphosphate nucleotidohydrolase defined as (Ki Human)/(Ki Plasmodium falciparum); na= not relevant
T3 sequence (whole entry): T1 sequence (Q8II92 whole entry)
Procedure, shortened: (§1)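 Ratio of human dUTPase Ki to P. falciparum dUTPase Ki. Both Ki values came from stopped-flow pH-indicator assays following dUTP hydrolysis, with Ki derived from the dependence of apparent KM on inhibitor concentration.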

[5] = target: T4, Deoxyuridine 5'-triphosphate nucleotidohydrolase, mitochondrial (Homo sapiens, UniProt P33316); assay: Inhibitory constant against human deoxyuridine 5'-triphosphate nucleotidohydrolase expressed in Escherichia coli BL21 (DE3) cells
T4 sequence (P33316 whole entry): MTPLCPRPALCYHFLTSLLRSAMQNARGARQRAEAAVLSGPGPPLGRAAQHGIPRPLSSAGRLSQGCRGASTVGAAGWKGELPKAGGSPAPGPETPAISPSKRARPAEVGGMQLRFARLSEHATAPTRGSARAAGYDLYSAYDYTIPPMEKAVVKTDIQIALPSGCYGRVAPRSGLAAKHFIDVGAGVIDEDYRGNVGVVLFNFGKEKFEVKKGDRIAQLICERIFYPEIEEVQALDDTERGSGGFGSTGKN
Procedure, shortened: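 Human dUTPase expressed in E. coli BL21(DE3) and purified like the Plasmodium enzyme (phosphocellulose, then gel filtration). dUTP hydrolysis followed continuously by stopped-flow as pH-indicator absorbance (cresol red/bicine, 50:2000 µM, 573 nm). Apparent KM from integrated Michaelis-Menten fits at each inhibitor concentration; Ki from linear KMapp versus [I].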

Trypanosoma cruzi = assay: In vitro growth inhibitory activity against Trypanosoma cruzi in rat L-6 cells upon incubation at 37 degrees C in 5% CO2 atmosphere for 4 days; type: functional, organism-based; settings: L6, 96 h
Procedure, shortened: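 L-6 cells seeded at 2000 cells/well in RPMI 1640 with 10% FBS and 2 mM L-glutamine. After 24 h, 5000 T. cruzi Tulahuen C2C4 LacZ trypomastigotes added with serial drug dilutions, then 4 days at 37 °C, 5% CO2. CPRG/Nonidet substrate added and colour read at 540 nm after 2-4 h. IC50 from sigmoidal curve. Twice independently, in duplicate.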

L6 = assay: In vitro cytotoxicity aganist rat skeletal myoblasts (L-6 cells) after 72 hours; type: functional, cell-based; settings: L6, 72 h
Procedure, shortened: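 L-6 rat skeletal myoblasts seeded at 4 × 10^4 cells/mL in RPMI 1640 with 10% FBS and 2 mM L-glutamine. After 24 h, medium replaced with a serial drug dilution, then 72 h at 37 °C, 5% CO2. Alamar Blue added for a further 2-4 h. Fluorescence read at ex 536/em 588 nm. Run twice independently, in duplicate.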

[6] = target: T3, dUTP pyrophosphatase (Plasmodium falciparum 3D7); assay: Selectivity index for Plasmodium falciparum deoxyuridine 5'-triphosphate nucleotidohydrolase defined as (Ki Human)/(Ki Plasmodium falciparum); procedure, shortened: as §1

Compound	Ki (dUTP pyrophosphatase [1]) [µM]	IC50 (Leishmania donovani) [µM]	IC50 (Plasmodium falciparum) [µM]	IC50 [2] [µM]	Ki (dUTP pyrophosphatase [3]) [µM]	SI [4]	Ki [5] [µM]	IC50 (Trypanosoma cruzi) [µM]	IC50 (L6) [µM]	SI [6]
NS(=O)(=O)OC[C@H]1O[C@@H](n2ccc(=O)[nH]c2=O)C[C@@H]1O	> 1000	> 98	> 163	145	707	Not Relevant	> 1000	> 293		
O=c1ccn(C2CC(F)C(CNC(c3ccccc3)(c3ccccc3)c3ccccc3)O2)c(=O)[nH]1 (centres undefined)	12	> 63	5.3	3.6	> 1000		> 1000	47	30	> 83
NS(=O)(=O)NC(=O)OCC1C=CC(n2ccc(=O)[nH]c2=O)O1 (centres undefined)	82	> 90	> 150	40	> 1000		799	> 270	262	9.7
CCCCC(=O)OC[C@H]1O[C@@H](n2ccc(=O)[nH]c2=O)C[C@@H]1O	228	96	> 16	147	> 1000		> 1000	> 284	> 289	> 4
CCOP(=O)(CC(=O)OC[C@H]1O[C@@H](n2ccc(=O)[nH]c2=O)C[C@@H]1O[Si](C)(C)C(C)(C)C)OCC	217	> 58	18	40	> 1000	Not Relevant		75		
CC(=O)NCC1OC(n2ccc(=O)[nH]c2=O)CC1O (centres undefined)	> 1000	> 112	> 19	194	> 1000	Not Relevant	> 1000	> 335	> 335	
O=c1ccn(C2CC(O)C(CNP(=O)(Oc3ccccc3)Oc3ccccc3)O2)c(=O)[nH]1 (centres undefined)	26	> 65	> 11	> 196	> 1000		> 1000	> 65	> 196	> 38
NCC1OC(n2ccc(=O)[nH]c2=O)CC1O (centres undefined)	> 1000				> 1000	Not Relevant	> 1000			
CC(C)(C)[Si](C)(C)OC1CC(n2ccc(=O)[nH]c2=O)OC1CNP(=O)(Oc1ccccc1)Oc1ccccc1 (centres undefined)	67	< 6	4	28	> 1000		232	6	18	3.5
CC(C)(C)[Si](C)(C)O[C@H]1C[C@H](n2ccc(=O)[nH]c2=O)O[C@@H]1COC(c1ccccc1)(c1ccccc1)c1ccccc1	515	17	1	25	454		> 1000	247	> 154	> 1.9
O=C(NCC1OC(n2ccc(=O)[nH]c2=O)CC1O)c1ccccc1 (centres undefined)	178	> 91	> 15	120	> 1000		469	> 272	> 272	2.6
CCOP(=O)(OCC)OC[C@H]1O[C@@H](n2ccc(=O)[nH]c2=O)C[C@@H]1O[Si](C)(C)C(C)(C)C	340	63	> 10	35	> 1000		> 1000	41	108	> 3
CC(C)(C)[Si](C)(C)O[C@H]1C[C@H](n2ccc(=O)[nH]c2=O)O[C@@H]1CO	648	> 88	> 15	83	114		119	> 263	> 263	0.2
CS(=O)(=O)NCC1OC(n2ccc(=O)[nH]c2=O)CC1O (centres undefined)	178	> 98	> 16	147	> 1000		> 1000	> 295	> 295	> 5
Cc1ccc(S(=O)(=O)OC[C@H]2O[C@@H](n3ccc(=O)[nH]c3=O)C[C@@H]2O)cc1	142	> 79	> 13	44	> 1000		> 1000	> 236	> 236	> 7
O=C(OC[C@H]1O[C@@H](n2ccc(=O)[nH]c2=O)C[C@@H]1O)c1ccccc1	268	> 90	> 15	117	> 1000		> 1000	> 271	> 271	> 3
CC(=O)OC[C@H]1O[C@@H](n2ccc(=O)[nH]c2=O)C[C@@H]1O	294	> 111	> 19	13	> 1000		> 1000	273	64	> 3
CCOP(=O)(OCC)OC[C@H]1O[C@@H](n2ccc(=O)[nH]c2=O)C[C@@H]1O	316	> 82	> 14	37	> 1000		> 1000	> 247	198	> 3
O=c1ccn([C@H]2C[C@H](O)[C@@H](COP(=O)(Oc3ccccc3)Oc3ccccc3)O2)c(=O)[nH]1	238	> 65	> 11	52	> 1000		135	> 196	> 196	0.6
O=c1ccn(C2CC(F)C(CO[Si](c3ccccc3)(c3ccccc3)c3ccccc3)O2)c(=O)[nH]1 (centres undefined)	975		1	4.5	> 1000	Not Relevant	> 1000	84	86	
CC(C)(C)[Si](C)(C)O[C@H]1C[C@H](n2ccc(=O)[nH]c2=O)O[C@@H]1COP(=O)(Oc1ccccc1)Oc1ccccc1	597	> 17	6	12	116		> 1000	10	> 157	> 1.7
CCCCC(=O)NCC1OC(n2ccc(=O)[nH]c2=O)CC1O (centres undefined)	189	> 97	> 16	149	> 1000		> 1000	> 289	> 289	> 5
